Results as given in ChEMBL document CHEMBL3259759, “Discovery of novel bacterial elongation condensing enzyme inhibitors by virtual screening” (Bioorg Med Chem Lett, 2014).

Assays:
Escherichia coli = assay: Inhibition of Escherichia coli FabB at 200 uM by radiochemical assay
Procedure, shortened: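 Radiochemical condensing-enzyme assay with FabB, run per an earlier method except that lauryl-ACP replaced myristoyl-ACP. The lauryl-ACP was made with Vibrio harveyi acyl-ACP synthetase. Compounds were tested at a single final concentration of 200 μM, and inhibition is given as percent.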

[1] = Inhibition of Escherichia coli FabB by radiochemical assay
Procedure, shortened: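 Radiochemical condensing-enzyme assay with E. coli FabB, run as described earlier except that myristoyl-ACP was replaced by lauryl-ACP. The lauryl-ACP was made with Vibrio harveyi acyl-ACP synthetase. Compounds were first screened at a single final concentration of 200 μM, and selected compounds then went to dose-response testing to derive IC50.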

[2] = Inhibition of Staphylococcus aureus FabF by radiochemical assay

SMILES	inhibition (Escherichia coli) [%]	IC50 [1] [µM]	IC50 [2] [µM]
COc1cccc(C2CCCN2Cn2c(=O)oc3cc(Cl)ccc32)c1 (racemic)	36.4	–	–
O=c1sc2ccc(Cl)cc2n1CN1CCCC1c1cccc(Br)c1 (racemic)	36.1	303	–
O=c1oc2ccccc2n1CN(Cc1ccc(F)cc1)C1CC1	5	–	–
CN(Cc1cccc(O)c1)Cn1c(=O)oc2ccc(Cl)cc21	41.4	–	–
O=c1oc2ccc(Cl)cc2n1CN1CCCCC1c1ccccc1 (racemic)	30.4	415	–
CN(CC1CCCC1)Cn1c(=O)oc2ccc(Cl)cc21	17.7	–	–
COc1cccc(CN(Cn2c(=O)oc3cc(Cl)ccc32)C2CC2)c1	28.3	–	–
CN(Cc1ccccc1)Cn1c(=O)oc2ccccc21	33.5	235	387
O=c1oc2cc(Cl)ccc2n1CN(CC1CCOC1)C1CC1 (racemic)	24.1	800	–
Cc1ccc2oc(=O)n(CN(CC3CCOC3)C3CC3)c2c1 (racemic)	40.1	–	–
CC(CN(C)Cn1c(=O)oc2cc(Cl)ccc21)N1CCOCC1 (racemic)	24.3	–	–
O=c1oc2ccc(Cl)cc2n1CN1CCCC2(CCOCC2)C1	37.7	335	–
CN(CCN1CCCC1)Cn1c(=O)oc2cc(Cl)ccc21	26.4	–	–
CN(Cc1ccsc1)Cn1c(=O)oc2ccccc21	30	–	–
CN(CC1CCOCC1)Cn1c(=O)oc2cc(Cl)ccc21	31.7	–	–
O=c1oc2ccc(Cl)cc2n1CN1CCCC1c1cccc(Br)c1 (racemic)	55.4	260	–
COc1cccc(C2CCCN2Cn2c(=O)oc3ccc(Cl)cc32)c1 (racemic)	37.1	305	–
O=c1oc2cc(Cl)ccc2n1CN1CCCC2(CCOCC2)C1	38.8	–	–
N#Cc1ccc2oc(=O)n(CN3CCCC3c3cccc(Br)c3)c2c1 (racemic)	42.1	253	–
CN1CCC(CN(C)Cn2c(=O)oc3cc(Cl)ccc32)C1 (racemic)	23.8	–	–
O=c1oc2cc(Br)ccc2n1CN1CCC2(CC1)OCCO2	32.7	600	–
O=c1oc2cc(Br)ccc2n1CN(CC1CCCC1)C1CC1	17.7	–	–
O=c1oc2ccc(Cl)cc2n1CN1CCC1c1ccccc1 (racemic)	31.9	–	–
O=c1oc2cc(Cl)ccc2n1CN1CCCCC1c1ccccc1 (racemic)	38	–	–
O=c1oc2ccccc2n1CN(Cc1ccsc1)C1CC1	37.8	–	–
O=c1oc2ccc(Cl)cc2n1CN(CC1CCOC1)C1CC1 (racemic)	36.7	350	–
O=c1oc2ccccc2n1CN1CCCC1	24	–	–
O=c1oc2cc(Cl)ccc2n1CN(Cc1cccnc1)C1CC1	23.6	–	–
O=c1oc2cc(Cl)ccc2n1CN(Cc1ccc(F)cc1)C1CC1	32.1	–	–
O=c1oc2cc(Cl)ccc2n1CN(Cc1ccccn1)C1CC1	30	–	–
